Assay results reported in ChEMBL document CHEMBL4038305, “Benzoxaborole Antimalarial Agents. Part 5. Lead Optimization of Novel Amide Pyrazinyloxy Benzoxaboroles and Identification of a Preclinical Candidate” (J Med Chem, 2017).

Tests used:
[1] = Terminal half life in Sprague-Dawley rat at 5 mg/kg, po via gavage by HPLC/MS analysis; assay type: ADME, organism-based; conditions: in vivo, read-out: beta t1/2 (converted)
Rattus norvegicus [2] = test: Genotoxicity in rat assessed as micronucleated polychromatic erythrocytes in bone marrow at 2000 mg/kg administered via oral gavage measured after 24 hrs post dose by micronucleus assay (reference value: 0.07 +/- 0.05%); assay type: toxicity, organism-based; conditions: in vivo
Plasmodium falciparum [3] = test: Antimalarial activity against Plasmodium falciparum V1/S infected in human erythrocytes assessed as reduction in [3H]-hypoxanthine incorporation preincubated for 24 hrs followed by [3H]-hypoxanthine addition measured after 24 hrs by scintillation counting method; assay type: functional, cell-based
Lymphocyte [4] = test: Genotoxicity in human lymphocytes assessed as replication index at 40 ug/mL after 28 hrs in absence of rat liver S9 fraction by micronucleus assay relative to control; assay type: toxicity, cell-based
Outline: (§1)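 Human lymphocytes exposed for 3 h with or without rat liver S9, or 28 h without S9, with 1% DMSO as vehicle control. Replication index = (binucleated + 2 × multinucleated cells)/total cells. Cytotoxicity (%) = 100 − (RI treated/RI vehicle) × 100.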

Lymphocyte [5] = test: Genotoxicity in human lymphocytes assessed as increase in frequency of micronucleated cells at 355.15 ug/mL after 3 hrs in presence of rat liver S9 fraction by micronucleus assay (reference value: 0.63%); assay type: toxicity, cell-based; conditions: s9, 3 h
[6] = Terminal half life in Sprague-Dawley rat at 5 mg/kg, iv by HPLC/MS analysis; assay type: ADME, organism-based; conditions: in vivo, read-out: beta t1/2 (converted)
Salmonella typhimurium [7] = test: Genotoxicity in Salmonella typhimurium TA1535 assessed as number of revertants per plate at 50 ug/plate in absence of rat liver S9 fraction by Ames test (reference value: 10 +/- 3); assay type: toxicity; conditions: salmonella enterica subsp. enterica serovar typhimurium
Rattus norvegicus [8] = test: Genotoxicity in rat assessed as micronucleated polychromatic erythrocytes in bone marrow at 500 mg/kg administered via oral gavage measured after 24 hrs post dose by micronucleus assay (reference value: 0.07 +/- 0.05%); assay type: toxicity, organism-based; conditions: in vivo
[9] = AUC (0 to infinity) in Beagle dog at 5 mg/kg, iv by HPLC/MS analysis; assay type: ADME, organism-based, Canis lupus familiaris; set-up: dose 5 mg/kg, time infinity, route intravenous; conditions: in vivo
Rattus norvegicus [10] = test: Genotoxicity in rat assessed as change in polychromatic erythrocytes in bone marrow at 1000 mg/kg administered via oral gavage measured after 24 hrs post dose by micronucleus assay relative to control; assay type: toxicity, organism-based; conditions: in vivo
Escherichia coli [11] = test: Genotoxicity in Escherichia coli WP2uvrA assessed as number of revertants per plate at 1.5 ug/plate in presence of rat liver S9 fraction by Ames test (reference value: 42 +/- 6); assay type: toxicity
Lymphocyte [12] = test: Genotoxicity in human lymphocytes assessed as replication index at 80 ug/mL after 3 hrs in presence of rat liver S9 fraction by micronucleus assay relative to control; assay type: toxicity, cell-based; conditions: s9, 3 h; outline: as §1
Salmonella typhimurium [13] = test: Genotoxicity in Salmonella typhimurium TA100 assessed as number of revertants per plate at 1.5 ug/plate in presence of rat liver S9 fraction by Ames test (reference value: 141 +/- 1); assay type: toxicity; conditions: salmonella enterica subsp. enterica serovar typhimurium
Salmonella typhimurium [14] = test: Genotoxicity in Salmonella typhimurium TA98 assessed as number of revertants per plate at 15 ug/plate in presence of rat liver S9 fraction by Ames test (reference value: 19 +/- 8); assay type: toxicity; conditions: salmonella enterica subsp. enterica serovar typhimurium
Salmonella typhimurium [15] = test: Genotoxicity in Salmonella typhimurium TA98 assessed as number of revertants per plate at 1.5 ug/plate in absence of rat liver S9 fraction by Ames test (reference value: 14 +/- 6); assay type: toxicity; conditions: salmonella enterica subsp. enterica serovar typhimurium
Salmonella typhimurium [16] = test: Genotoxicity in Salmonella typhimurium TA1537 assessed as number of revertants per plate at 50 ug/plate in absence of rat liver S9 fraction by Ames test (reference value: 19 +/- 9); assay type: toxicity; conditions: salmonella enterica subsp. enterica serovar typhimurium
Plasmodium falciparum [17] = test: Antimalarial activity against Plasmodium falciparum D6 infected in human erythrocytes assessed as reduction in [3H]-hypoxanthine incorporation preincubated for 24 hrs followed by [3H]-hypoxanthine addition measured after 24 hrs by scintillation counting method; assay type: functional, cell-based
Salmonella typhimurium [18] = test: Genotoxicity in Salmonella typhimurium TA100 assessed as number of revertants per plate at 150 ug/plate in presence of rat liver S9 fraction by Ames test (reference value: 141 +/- 1); assay type: toxicity; conditions: salmonella enterica subsp. enterica serovar typhimurium
[19] = AUC in rat at 2000 mg/kg administered via oral gavage; assay type: ADME, organism-based; conditions: in vivo
Escherichia coli [20] = test: Genotoxicity in Escherichia coli WP2uvrA assessed as number of revertants per plate at 1500 ug/plate in absence of rat liver S9 fraction by Ames test (reference value: 45 +/- 9); assay type: toxicity
Plasmodium falciparum [21] = test: Antimalarial activity against intraerythrocytic stage of Plasmodium falciparum assessed as time required to clear 99.9% of initial parasite population at 100 times IC50 preincubated for 24 hrs followed by [3H]-hypoxanthine addition measured after 24 hrs by scintillation counting method; assay type: functional
Outline: (§2)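 In vitro P. falciparum parasite reduction ratio assay run at 10×, 30× and 100× IC50. Derived parameters: lag phase (time to maximal killing), PRR (parasites killed per life cycle) and PCT99.9% (time to clear 99.9% of the initial parasite population).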

Lymphocyte [22] = test: Genotoxicity in human lymphocytes assessed as increase in frequency of micronucleated cells at 80 ug/mL after 28 hrs in absence of rat liver S9 fraction by micronucleus assay (reference value: 0.74%); assay type: toxicity, cell-based
Lymphocyte [23] = test: Genotoxicity in human lymphocytes assessed as increase in frequency of micronucleated cells at 160 ug/mL after 3 hrs in absence of rat liver S9 fraction by micronucleus assay (reference value: 0.99%); assay type: toxicity, cell-based
Plasmodium falciparum [24] = test: Antimalarial activity against intraerythrocytic stage of Plasmodium falciparum assessed as parasite reduction ratio at 100 times IC50 preincubated for 24 hrs followed by [3H]-hypoxanthine addition measured after 24 hrs by scintillation counting method; assay type: functional; outline: as §2
Salmonella typhimurium [25] = test: Genotoxicity in Salmonella typhimurium TA98 assessed as number of revertants per plate at 5 ug/plate in presence of rat liver S9 fraction by Ames test (reference value: 19 +/- 8); assay type: toxicity; conditions: salmonella enterica subsp. enterica serovar typhimurium
Salmonella typhimurium [26] = test: Genotoxicity in Salmonella typhimurium TA98 assessed as number of revertants per plate at 5000 ug/plate in presence of rat liver S9 fraction by Ames test (reference value: 19 +/- 8); assay type: toxicity; conditions: salmonella enterica subsp. enterica serovar typhimurium
Salmonella typhimurium [27] = test: Genotoxicity in Salmonella typhimurium TA98 assessed as number of revertants per plate at 50 ug/plate in presence of rat liver S9 fraction by Ames test (reference value: 19 +/- 8); assay type: toxicity; conditions: salmonella enterica subsp. enterica serovar typhimurium
[28] = Terminal half life in Beagle dog at 5 mg/kg, po via gavage by HPLC/MS analysis; assay type: ADME, organism-based, Canis lupus familiaris; conditions: in vivo, read-out: beta t1/2 (converted)
Outline: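 Female CD-1 mice, male SD rats or beagle dogs given 5 mg/kg by iv injection or oral gavage. Formulation was PEG300/propylene glycol/water 55/25/20, pH 6. Blood samples analysed by HPLC–MS/MS; parameters include AUC0-inf extrapolated to infinity and terminal half-life.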

Plasmodium berghei = test: Antimalarial activity against Plasmodium berghei infected in Swiss Webster mouse assessed as mouse survival rate at 1 mg/kg administered once daily via oral gavage for 4 consecutive days beginning 1 hr after infection measured on day 6 post infection relative to control; assay type: functional
Outline: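 Mice given an intraperitoneal injection of P. berghei-infected erythrocytes taken from a previously infected animal. Oral dosing once daily for 4 consecutive days, starting 1 h after infection. Vehicle: polyethylene glycol 300/propylene glycol/water (weight ratio 55/25/20). Percent survival recorded daily from day 4 to day 20. Chloroquine 30 mg/kg and vehicle-only groups served as controls.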

SMILES: Cc1c(Oc2cnc(C(=O)N3CC(C)(O)C3)cn2)ccc2c1B(O)OC2
- half-life [1]: 5.2 h
- Activity (Rattus norvegicus [2]): 0.09%
- IC50 (Plasmodium falciparum [3]): 63 nM
- Activity (Lymphocyte [4]): 7%
- Activity (Lymphocyte [5]): 0.73%
- half-life [6]: 4.6 h
- Activity (Salmonella typhimurium [7]): 8
- Activity (Rattus norvegicus [8]): 0.03%
- AUC(0-inf) [9]: 168 µg·h/mL
- Activity (Rattus norvegicus [10]): 0%
- Activity (Escherichia coli [11]): 39
- Activity (Lymphocyte [12]): 1%
- Activity (Salmonella typhimurium [13]): 150
- Activity (Salmonella typhimurium [14]): 13
- Activity (Salmonella typhimurium [15]): 15
- Activity (Salmonella typhimurium [16]): 12
- IC50 (Plasmodium falciparum [17]): 62 nM
- Activity (Salmonella typhimurium [18]): 154
- AUC [19]: 742 µg·h/mL
- Activity (Escherichia coli [20]): 33
- T99.9% (Plasmodium falciparum [21]): 30 h
- Activity (Lymphocyte [22]): 1.28%
- Activity (Lymphocyte [23]): 1.18%
- log(ratio) (Plasmodium falciparum [24]): 4.9
- Activity (Salmonella typhimurium [25]): 15
- Activity (Salmonella typhimurium [26]): 18
- Activity (Salmonella typhimurium [27]): 17
- half-life [28]: 9.5 h

SMILES: Cc1c(Oc2cnc(C(=O)NC(C)CO)cn2)ccc2c1B(O)OC2 (centres undefined)
- survival at 1 mg/kg (Plasmodium berghei): 20%
